Numbering of substitutions follows the chain as printed.
Columns and labels:
[1] = target: T1, Neuronal acetylcholine receptor; alpha4/beta2 (Rattus norvegicus, UniProt P09483+P12390); test: The compound was evaluated for percentage inhibition of binding of [3H]- nicotine to Nicotinic acetylcholine receptor alpha4-beta2 in Rat Cerebral Cortical Membranes; type: protein-complex assay
Summary of the method: (§1)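 Rat cerebral cortex membranes with 0.2 nM [3H]nicotine in HEPES binding buffer pH 7.4 containing 200 µM diisopropyl fluorophosphate. Incubation was 120 min at 0–4 °C, in triplicate. Nonspecific binding used 1 µM nicotine. Samples were filtered through polyethylenimine-soaked GF/B filters and counted.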

[2] = target: T2, Muscarinic acetylcholine receptor M1 (Rattus norvegicus, UniProt P08482); test: The compound was evaluated for inhibition of binding of [3H]quinuclidinyl benzilate to Muscarinic acetylcholine receptor M1 in Rat Cerebral Cortical Membranes
T2 sequence (P08482 whole entry): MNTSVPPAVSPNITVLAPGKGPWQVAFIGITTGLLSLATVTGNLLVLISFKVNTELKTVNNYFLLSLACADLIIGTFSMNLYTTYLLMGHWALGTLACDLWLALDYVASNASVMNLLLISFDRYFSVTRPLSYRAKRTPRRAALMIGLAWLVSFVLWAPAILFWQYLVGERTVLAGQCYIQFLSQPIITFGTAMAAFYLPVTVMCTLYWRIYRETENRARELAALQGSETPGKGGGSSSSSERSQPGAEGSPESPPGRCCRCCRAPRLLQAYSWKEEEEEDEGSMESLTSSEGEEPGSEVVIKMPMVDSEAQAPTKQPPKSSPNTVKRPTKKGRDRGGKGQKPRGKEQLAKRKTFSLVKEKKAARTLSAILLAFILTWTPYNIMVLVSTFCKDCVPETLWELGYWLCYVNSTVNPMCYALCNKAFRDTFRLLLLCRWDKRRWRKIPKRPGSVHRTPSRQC
Summary of the method: (§2)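 Rat cerebral cortex membranes were homogenised in 50 mM Tris-HCl pH 7.4 and diluted in HEPES binding buffer. They were incubated with 0.2 nM [3H]quinuclidinyl benzilate in 20 mM HEPES pH 7.4 with 10 mM MgCl2 and 100 mM NaCl for 30 min at 37 °C, in triplicate. Nonspecific binding used 1 µM atropine. Filtration was followed by scintillation counting.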

[3] = target: Muscarinic acetylcholine receptor M2 (Homo sapiens) (UniProt P08172); test: Inhibition of binding of [3H]quinuclidinyl benzilate to Muscarinic acetylcholine receptor M2 in membranes of transfected CHO cells
[4] = target: T3, Muscarinic acetylcholine receptor M3 (Homo sapiens, UniProt P20309); test: Inhibition of binding of [3H]quinuclidinyl benzilate to muscarinic receptors in membranes of CHO cells transfected with Muscarinic acetylcholine receptor M3; type: cell membranes
Target sequence in this assay (P20309 whole entry): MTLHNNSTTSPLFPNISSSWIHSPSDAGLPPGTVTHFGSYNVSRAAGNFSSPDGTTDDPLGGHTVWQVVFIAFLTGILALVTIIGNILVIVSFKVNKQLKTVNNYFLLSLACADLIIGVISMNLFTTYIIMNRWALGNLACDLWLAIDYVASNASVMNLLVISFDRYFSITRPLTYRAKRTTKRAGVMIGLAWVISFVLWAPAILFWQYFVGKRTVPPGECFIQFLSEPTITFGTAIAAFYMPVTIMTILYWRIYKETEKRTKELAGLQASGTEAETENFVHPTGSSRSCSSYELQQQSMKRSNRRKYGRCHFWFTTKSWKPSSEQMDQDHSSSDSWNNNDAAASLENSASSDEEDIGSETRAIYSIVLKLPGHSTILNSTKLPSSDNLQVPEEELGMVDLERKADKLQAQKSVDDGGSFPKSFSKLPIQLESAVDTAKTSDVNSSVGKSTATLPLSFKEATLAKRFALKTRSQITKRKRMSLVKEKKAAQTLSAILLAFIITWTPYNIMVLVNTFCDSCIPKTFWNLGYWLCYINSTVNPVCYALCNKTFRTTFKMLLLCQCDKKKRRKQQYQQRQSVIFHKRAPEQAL

[5] = target: Muscarinic acetylcholine receptor M4 (Homo sapiens) (UniProt P08173); test: Inhibition of binding of [3H]quinuclidinyl benzilate to Muscarinic acetylcholine receptor M4 in membranes of transfected CHO cells
[6] = target: T2, Muscarinic acetylcholine receptor M1; test: Inhibition of binding of [3H]oxotremorine M to Muscarinic acetylcholine receptor M1 in rat cerebral cortical membranes; type: cell membranes, Membrane
Summary of the method: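 Agonist radioligand assay: rat cortical membranes with 2 nM [3H]oxotremorine M in 25 mM sodium phosphate pH 7.4 with 5 mM MgCl2, 2 h at 25 °C, in triplicate. Nonspecific binding used 5 µM atropine. Filtration followed by scintillation counting.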

[7] = target: T2, Muscarinic acetylcholine receptor M1; test: Affinity versus [3H]oxotremorine M (agonist) binding to Muscarinic acetylcholine receptor M1 in Rat Cerebral Cortical Membranes, (Kd=[…])
[8] = target: T4, Muscarinic acetylcholine receptor M2 (Homo sapiens, UniProt P08172); test: (§3) Inhibition of binding of [3H]quinuclidinyl benzilate to muscarinic receptors in membranes of CHO cells transfected with Muscarinic acetylcholine receptor M2; type: cell membranes
T4 sequence (P08172 whole entry): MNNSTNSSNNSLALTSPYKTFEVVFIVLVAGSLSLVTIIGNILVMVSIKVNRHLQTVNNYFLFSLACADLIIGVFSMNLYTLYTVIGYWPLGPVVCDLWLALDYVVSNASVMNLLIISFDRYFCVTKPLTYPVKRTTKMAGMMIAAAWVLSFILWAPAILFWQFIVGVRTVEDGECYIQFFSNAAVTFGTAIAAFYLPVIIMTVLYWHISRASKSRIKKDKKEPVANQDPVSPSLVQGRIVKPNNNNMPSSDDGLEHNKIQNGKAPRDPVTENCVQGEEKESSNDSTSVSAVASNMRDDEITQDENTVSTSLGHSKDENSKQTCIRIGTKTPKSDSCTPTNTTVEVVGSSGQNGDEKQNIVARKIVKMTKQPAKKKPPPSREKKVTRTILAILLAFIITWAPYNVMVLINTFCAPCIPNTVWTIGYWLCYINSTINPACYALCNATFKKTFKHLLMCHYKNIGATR

[9] = target: T2, Muscarinic acetylcholine receptor M1; test: Affinity versus [3H]quinuclidinyl benzilate (antagonist) binding to Muscarinic acetylcholine receptor M1 in Rat Cerebral Cortical Membranes,; summary of the method: as §2
[10] = target: T5, Muscarinic acetylcholine receptor M1 (Rattus norvegicus) (UniProt P08482); conditions: Membrane; 30 uM
T5 sequence (whole entry): T2 sequence (P08482 whole entry)

[11] = target: T2, Muscarinic acetylcholine receptor M1; test: Inhibition of binding of [3H]quinuclidinyl benzilate to Muscarinic acetylcholine receptor M1 in rat cerebral cortical membranes; type: cell membranes, Membrane; summary of the method: as §2
[12] = target: T6, Muscarinic acetylcholine receptor M1 (Homo sapiens) (UniProt P11229); test: (§4) Percentage inhibition of binding of [3H]quinuclidinyl benzilate to muscarinic receptors in membranes of CHO cells transfected with Muscarinic acetylcholine receptor M1; type: cell membranes; conditions: concentration not given here
T6 sequence (whole entry): T2 sequence (P08482 whole entry) with V5A, S254T, S309P, K320R, G337A, V413I
Summary of the method: (§5)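 Membranes from CHO cells expressing human M1–M4 receptors in 25 mM sodium phosphate pH 7.4 with 5 mM MgCl2, 30 min at 37 °C, triplicate. [3H]quinuclidinyl benzilate was 0.2 nM for M1 and M3 and 0.1 nM for M2 and M4. Nonspecific binding used 10 µM atropine for M1 and 1 µM for the others.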

[13] = target: T7, Muscarinic acetylcholine receptor M4 (Homo sapiens, UniProt P08173); test: (§6) Inhibition of binding of [3H]quinuclidinyl benzilate to muscarinic receptors in membranes of CHO cells transfected with Muscarinic acetylcholine receptor M4; type: cell membranes
T7 sequence (P08173 whole entry): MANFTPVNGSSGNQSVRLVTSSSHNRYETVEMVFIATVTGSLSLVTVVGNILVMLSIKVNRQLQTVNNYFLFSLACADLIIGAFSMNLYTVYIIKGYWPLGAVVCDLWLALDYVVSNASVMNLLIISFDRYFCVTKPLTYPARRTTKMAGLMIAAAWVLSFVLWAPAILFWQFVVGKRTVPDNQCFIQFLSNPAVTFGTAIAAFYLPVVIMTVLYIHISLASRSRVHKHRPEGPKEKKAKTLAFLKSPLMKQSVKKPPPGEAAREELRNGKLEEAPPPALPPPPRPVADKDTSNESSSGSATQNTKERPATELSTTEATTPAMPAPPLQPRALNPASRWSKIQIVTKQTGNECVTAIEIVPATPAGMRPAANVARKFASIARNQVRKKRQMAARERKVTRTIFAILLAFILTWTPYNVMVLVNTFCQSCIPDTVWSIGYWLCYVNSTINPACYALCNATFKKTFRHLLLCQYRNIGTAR

[14] = target: T1, Neuronal acetylcholine receptor; alpha4/beta2; test: Inhibition of binding of [3H]nicotine to Nicotinic acetylcholine receptor alpha4-beta2 in rat cerebral cortical membranes; type: cell membranes, Membrane; summary of the method: as §1
[15] = target: T3, Muscarinic acetylcholine receptor M3; test: Inhibition of binding of [3H]quinuclidinyl benzilate to human Muscarinic acetylcholine receptor M3 in membranes of transfected CHO cells at 100 uM concentration; conditions: Membrane
Target sequence in this assay (P20309 whole entry, looked up): as the sequence (P20309 whole entry) above

[16] = target: T6, Muscarinic acetylcholine receptor M1 (Homo sapiens); test: Percentage inhibition of binding of [3H]quinuclidinyl benzilate to […] Muscarinic acetylcholine receptor M1 transfected in membranes of CHO cells; type: cell membranes; conditions: concentration not given here
[17] = target: T2, Muscarinic acetylcholine receptor M1; test: Inhibition of binding of [3H]quinuclidinyl benzilate to Muscarinic acetylcholine receptor M1 in rat cerebral cortical membranes at 100 uM concentration; type: cell membranes, Membrane
Summary of the method: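 Rat cortical membranes with 0.2 nM [3H]quinuclidinyl benzilate in HEPES pH 7.4 with 10 mM MgCl2 and 100 mM NaCl, 30 min at 37 °C, triplicate. Atropine 1 µM defined nonspecific binding. Percent inhibition was read at 100 µM test agent; mean ± SEM, n = 4.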

[18] = target: T3, Muscarinic acetylcholine receptor M3; test: Inhibition of binding of [3H]quinuclidinyl benzilate to muscarinic receptors in membranes of CHO cells transfected with […] Muscarinic acetylcholine receptor M3; type: cell membranes; conditions: concentration not given here
Target sequence in this assay (P20309 whole entry, looked up): as the sequence (P20309 whole entry) above

[19] = target: Muscarinic acetylcholine receptor M3 (Rattus norvegicus) (UniProt P08483); conditions: Membrane; 300 uM
Chain of Muscarinic acetylcholine receptor M3 (Rattus norvegicus) (P08483 whole entry, looked up): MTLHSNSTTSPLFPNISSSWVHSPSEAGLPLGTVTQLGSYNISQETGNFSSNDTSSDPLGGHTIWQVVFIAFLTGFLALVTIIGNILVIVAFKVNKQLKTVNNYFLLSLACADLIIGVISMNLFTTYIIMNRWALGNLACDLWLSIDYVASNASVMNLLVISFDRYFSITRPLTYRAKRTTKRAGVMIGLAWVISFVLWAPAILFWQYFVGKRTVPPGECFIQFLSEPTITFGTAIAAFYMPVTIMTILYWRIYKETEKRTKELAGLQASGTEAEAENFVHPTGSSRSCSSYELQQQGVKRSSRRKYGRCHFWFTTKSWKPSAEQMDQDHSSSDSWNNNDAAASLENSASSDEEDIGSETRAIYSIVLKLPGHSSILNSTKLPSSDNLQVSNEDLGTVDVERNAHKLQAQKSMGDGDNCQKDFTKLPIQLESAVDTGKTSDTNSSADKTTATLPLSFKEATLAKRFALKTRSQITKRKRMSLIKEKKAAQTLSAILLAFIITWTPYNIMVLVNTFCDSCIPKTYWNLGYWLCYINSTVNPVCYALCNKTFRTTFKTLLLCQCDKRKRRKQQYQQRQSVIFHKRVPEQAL

[20] = target: T8, Muscarinic acetylcholine receptor M4 (Rattus norvegicus) (UniProt P08485); test: Inhibition of binding of [3H]quinuclidinyl benzilate to Muscarinic acetylcholine receptor M4 […] at 300 uM concentration; type: cell membranes; conditions: Membrane
T8 sequence (whole entry): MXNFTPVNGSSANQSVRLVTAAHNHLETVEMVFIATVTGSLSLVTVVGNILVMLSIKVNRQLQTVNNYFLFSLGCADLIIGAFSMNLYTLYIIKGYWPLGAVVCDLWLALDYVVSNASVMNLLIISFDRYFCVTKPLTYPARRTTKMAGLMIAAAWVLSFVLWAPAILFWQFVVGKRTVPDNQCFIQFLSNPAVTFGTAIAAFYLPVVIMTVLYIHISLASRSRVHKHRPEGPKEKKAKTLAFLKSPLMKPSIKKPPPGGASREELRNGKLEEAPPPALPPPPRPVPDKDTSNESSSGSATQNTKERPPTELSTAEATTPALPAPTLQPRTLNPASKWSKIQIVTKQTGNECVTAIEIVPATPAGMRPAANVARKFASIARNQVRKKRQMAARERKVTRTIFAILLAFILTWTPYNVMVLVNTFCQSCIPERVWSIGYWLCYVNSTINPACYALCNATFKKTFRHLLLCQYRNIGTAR

[21] = target: T9, Muscarinic acetylcholine receptor M2 (Rattus norvegicus, UniProt P10980); test: as §3; type: cell membranes; summary of the method: as §5
T9 sequence (P10980 whole entry): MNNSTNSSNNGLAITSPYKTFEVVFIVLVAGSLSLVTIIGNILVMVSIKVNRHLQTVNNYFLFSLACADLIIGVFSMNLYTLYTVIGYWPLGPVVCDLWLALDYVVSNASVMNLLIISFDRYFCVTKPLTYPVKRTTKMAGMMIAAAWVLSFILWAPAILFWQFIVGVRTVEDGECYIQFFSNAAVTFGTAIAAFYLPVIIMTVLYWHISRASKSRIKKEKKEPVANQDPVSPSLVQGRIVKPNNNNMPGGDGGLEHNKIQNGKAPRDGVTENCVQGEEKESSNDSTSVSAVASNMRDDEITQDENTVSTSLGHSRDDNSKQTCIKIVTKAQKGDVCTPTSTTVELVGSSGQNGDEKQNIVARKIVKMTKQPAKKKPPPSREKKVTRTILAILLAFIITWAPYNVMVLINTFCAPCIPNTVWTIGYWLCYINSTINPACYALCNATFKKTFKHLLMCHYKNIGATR

[22] = target: Muscarinic acetylcholine receptor M1 (Homo sapiens) (UniProt P11229); test: Inhibition of binding of [3H]quinuclidinyl benzilate to human Muscarinic acetylcholine receptor M1 in membranes of transfected CHO cells at 300 uM concentration; conditions: Membrane
Target sequence in this assay (P11229 whole entry, looked up): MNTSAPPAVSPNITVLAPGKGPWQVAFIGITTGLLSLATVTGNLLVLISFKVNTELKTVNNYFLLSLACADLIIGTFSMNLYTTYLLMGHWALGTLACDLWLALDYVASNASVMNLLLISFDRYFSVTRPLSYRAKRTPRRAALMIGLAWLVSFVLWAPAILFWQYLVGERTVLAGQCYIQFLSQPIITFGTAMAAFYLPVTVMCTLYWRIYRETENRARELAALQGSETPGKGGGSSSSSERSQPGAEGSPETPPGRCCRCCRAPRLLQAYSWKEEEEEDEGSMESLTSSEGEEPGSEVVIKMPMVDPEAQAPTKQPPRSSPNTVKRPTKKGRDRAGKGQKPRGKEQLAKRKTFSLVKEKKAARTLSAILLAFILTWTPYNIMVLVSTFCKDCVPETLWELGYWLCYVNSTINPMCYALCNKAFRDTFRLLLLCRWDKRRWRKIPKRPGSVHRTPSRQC

[23] = target: T8, Muscarinic acetylcholine receptor M4 (Rattus norvegicus); test: as §6; type: cell membranes; conditions: concentration not given here; summary of the method: as §5
[24] = target: T5, Muscarinic acetylcholine receptor M1 (Rattus norvegicus); test: as §4; type: cell membranes; conditions: concentration not given here; summary of the method: as §5
[25] = target: Muscarinic acetylcholine receptor M3 (Rattus norvegicus) (UniProt P08483); test: Percentage inhibition of binding of [3H]quinuclidinyl benzilate to muscarinic receptors in membranes of CHO cells transfected with Muscarinic acetylcholine receptor M3; type: cell membranes; conditions: concentration not given here
[26] = target: T1, Neuronal acetylcholine receptor; alpha4/beta2; test: Inhibition of binding of [3H]nicotine to Nicotinic acetylcholine receptor alpha4-beta2 in rat cerebral cortical membranes at 100 uM concentration; type: cell membranes, Membrane
Summary of the method: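 [3H]nicotine (0.2 nM) binding to rat cortical membranes, with 200 µM diisopropyl fluorophosphate, 120 min at 0–4 °C, triplicate. Nonspecific binding with 1 µM nicotine. Percent inhibition at 100 µM test agent; mean ± SEM, n = 4.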

T1 sequence (P09483 whole entry): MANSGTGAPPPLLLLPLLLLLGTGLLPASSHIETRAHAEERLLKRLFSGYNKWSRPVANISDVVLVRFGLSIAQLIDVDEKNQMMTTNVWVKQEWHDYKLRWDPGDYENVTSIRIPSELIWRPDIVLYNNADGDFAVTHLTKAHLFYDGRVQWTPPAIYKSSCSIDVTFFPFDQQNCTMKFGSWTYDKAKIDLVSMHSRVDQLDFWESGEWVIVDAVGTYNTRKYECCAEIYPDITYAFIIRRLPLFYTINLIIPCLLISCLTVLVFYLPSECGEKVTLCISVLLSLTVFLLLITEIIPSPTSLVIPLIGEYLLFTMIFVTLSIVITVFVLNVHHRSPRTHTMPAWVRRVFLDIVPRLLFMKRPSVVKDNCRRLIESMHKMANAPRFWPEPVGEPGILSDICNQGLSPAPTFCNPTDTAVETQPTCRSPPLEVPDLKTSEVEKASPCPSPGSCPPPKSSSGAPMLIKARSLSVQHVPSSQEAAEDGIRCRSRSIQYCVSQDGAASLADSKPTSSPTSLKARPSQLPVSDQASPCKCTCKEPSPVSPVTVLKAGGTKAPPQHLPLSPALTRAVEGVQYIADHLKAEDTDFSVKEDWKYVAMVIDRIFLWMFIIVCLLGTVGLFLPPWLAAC
T1 sequence (P12390 whole entry): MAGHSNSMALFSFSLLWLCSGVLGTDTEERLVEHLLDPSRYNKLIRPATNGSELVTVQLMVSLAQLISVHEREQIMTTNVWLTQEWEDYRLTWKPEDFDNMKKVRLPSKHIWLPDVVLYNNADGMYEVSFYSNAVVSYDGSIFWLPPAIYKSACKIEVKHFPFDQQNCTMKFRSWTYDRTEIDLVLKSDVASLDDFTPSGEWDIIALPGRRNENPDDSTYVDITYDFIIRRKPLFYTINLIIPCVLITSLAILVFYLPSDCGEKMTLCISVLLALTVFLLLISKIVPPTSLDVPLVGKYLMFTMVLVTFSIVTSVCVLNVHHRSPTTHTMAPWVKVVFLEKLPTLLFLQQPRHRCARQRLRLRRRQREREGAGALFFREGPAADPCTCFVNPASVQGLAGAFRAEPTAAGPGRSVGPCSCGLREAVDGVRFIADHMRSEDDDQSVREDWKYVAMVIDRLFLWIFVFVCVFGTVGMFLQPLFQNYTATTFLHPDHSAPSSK

CC(=O)OC1CC2CCCC1N2C (centres undefined)
Ki [1]: 1.5 µM
Ki [2]: 280 µM
Ki [3]: 2.7 µM
Ki [4]: 15 µM
Ki [5]: 8.3 µM
Ki [6]: 2.6 µM
Ki [7]: 2.6 µM
Ki [8]: 2.7 µM
Ki [9]: 280 µM
inhibition [10]: 48%
Ki [11]: 280 µM
inhibition [12]: 48%
Ki [13]: 8.3 µM
Ki [14]: 1.5 µM

COC(=O)C1=CCC2CCC1N2C (centres undefined)
Ki [2]: 25 µM
inhibition [15]: 28%
inhibition [16]: 26%
Ki [17]: 25 µM
inhibition [18]: 28%

C[N+](C)(C)CCOC(N)=O
inhibition [19]: 16%

COC(=O)[C@H]1CC2NC1CC[C@@H]2O (some centres undefined)
Ki [1]: 4 µM
Ki [3]: 12 µM
inhibition [20]: 33%
Ki [6]: 18 µM
Ki [7]: 18 µM
Ki [21]: 12 µM
inhibition [22]: 2%
inhibition [15]: 0%
inhibition [23]: 33%
inhibition [24]: 2%
Ki [14]: 4 µM
inhibition [25]: 0%

COC(=O)C1=CCCN(C)C1 [ARECOLINE]
Ki [1]: 0.27 µM
Ki [26]: 0.27 µM

— ChEMBL document CHEMBL1131242, “6beta-Acetoxynortropane: a potent muscarinic agonist with apparent selectivity toward M2-receptors” (J Med Chem, 1998)
